Reference: ChEMBL document CHEMBL3627671, “Novel derivatives of nitro-substituted salicylic acids: Synthesis, antimicrobial activity and cytotoxicity” (Bioorg Med Chem, 2015)
pIC50: −log10 of the molar value. Values after ≈ are worked out from the molar mass of the structure shown.

Experiments:
[1] = test system: Candida albicans; test: Antifungal activity against Candida albicans ATCC 44859 after 24 hrs by microdilution broth method; type: functional; details: ATCC 44859, 24 h
In short: (§1)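 CLSI M27-A3 broth microdilution in RPMI 1640 with glutamine, buffered to pH 7.0 with MOPS; DMSO diluent. Yeast inoculum 5 × 10^3 ± 0.2 CFU/mL. Moulds grown on Sabouraud agar 3–10 days before spore harvest, final inoculum 0.5-5 × 10^4 CFU/mL, checked in a Bürker chamber. Incubated dark, humid, 35 °C, read at 24 and 48 h visually and at 540 nm. MIC taken as ≥80% (yeasts) or ≥50% (filamentous) growth reduction versus control.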

[2] = test system: Nakaseomyces glabratus; test: Antifungal activity against Candida glabrata 20/I after 48 hrs by microdilution broth method; type: functional; in short: as §1
[3] = test system: Mycobacterium kansasii; test: Antimycobacterial activity against Mycobacterium kansasii 235/80 after 21 days; type: functional; details: 235/80, 504 h
In short: (§2)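 Šula's semisynthetic medium micromethod at 37 °C, read after 7, 14 and 21 days. The 1.0 McFarland suspension was diluted 10^-4. MIC determined. 6509/96 is a clinical isolate.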

[4] = test system: Mycobacterium avium; test: Antimycobacterial activity against Mycobacterium avium 330/80 after 14 days; type: functional; details: 330/80, 336 h
[5] = test system: Pseudomonas aeruginosa; test: Antibacterial activity against Pseudomonas aeruginosa CCM 1961 after 48 hrs by microdilution broth method; type: functional; details: CCM 1961, 48 h
In short: (§3)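 Mueller-Hinton broth microdilution (modified M07-A07), pH 7.4 (±0.2). Compounds dissolved in DMSO, tested at final 500 to 0.49 µmol/L. Inoculum in sterile water matched to 0.5 McFarland. Incubated in the dark, humid atmosphere, 35 °C, read at 24 and 48 h visually and at 540 nm. MIC taken as ≥95% growth reduction (IC95) versus control.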

[6] = test system: Trichosporon asahii; test: Antifungal activity against Trichosporon asahii 1188 after 48 hrs by microdilution broth method; type: functional; details: Trichosporon asahii, 1188, 48 h; in short: as §1
[7] = test system: Escherichia coli; test: Antibacterial activity against Escherichia coli CCM4517 after 48 hrs by microdilution broth method; type: functional; details: CCM4517, 48 h; in short: as §3
[8] = test system: Staphylococcus aureus; test: Antibacterial activity against Staphylococcus aureus CCM 4516/08 after 24 hrs by microdilution broth method; type: functional; details: CCM 4516/08, 24 h
[9] = test system: Klebsiella pneumoniae; test: Antibacterial activity against ESBL-positive Klebsiella pneumoniae J 14368/08 after 48 hrs by microdilution broth method; type: functional; details: J 14368/08, 48 h; in short: as §3
[10] = test system: Aspergillus fumigatus; test: Antifungal activity against Aspergillus fumigatus 231 after 24 hrs by microdilution broth method; type: functional; details: Aspergillus fumigatus, 231, 24 h; in short: as §1
[11] = test system: Candida tropicalis; test: Antifungal activity against Candida tropicalis 156 after 24 hrs by microdilution broth method; type: functional; details: Candida tropicalis, 156, 24 h; in short: as §1
[12] = test system: Staphylococcus aureus; test: Antibacterial activity against methicillin-resistant Staphylococcus aureus H 5996/08 after 24 hrs by microdilution broth method; type: functional; details: H 5996/08, 24 h
[13] = test system: Lichtheimia corymbifera; test: Antifungal activity against Absidia corymbifera 272 after 24 hrs by microdilution broth method; type: functional; details: Lichtheimia corymbifera, 272, 24 h; in short: as §1
[14] = test system: Enterococcus sp.; test: Antibacterial activity against Enterococcus sp. J 14365/08 after 48 hrs by microdilution broth method; type: functional; details: J 14365/08, 48 h; in short: as §3
[15] = test system: Pseudomonas aeruginosa; test: Antibacterial activity against Pseudomonas aeruginosa CCM 1961 after 24 hrs by microdilution broth method; type: functional; details: CCM 1961, 24 h; in short: as §3
[16] = test system: Lichtheimia corymbifera; test: Antifungal activity against Absidia corymbifera 272 after 48 hrs by microdilution broth method; type: functional; details: Lichtheimia corymbifera, 272, 48 h; in short: as §1
[17] = test system: Klebsiella pneumoniae; test: Antibacterial activity against Klebsiella pneumoniae D 11750/08 after 24 hrs by microdilution broth method; type: functional; details: D 11750/08, 24 h; in short: as §3
[18] = test system: Trichosporon asahii; test: Antifungal activity against Trichosporon asahii 1188 after 24 hrs by microdilution broth method; type: functional; details: Trichosporon asahii, 1188, 24 h; in short: as §1
[19] = test system: Mycobacterium kansasii; test: Antimycobacterial activity against Mycobacterium kansasii 235/80 after 14 days; type: functional; details: 235/80, 336 h; in short: as §2
[20] = test system: Klebsiella pneumoniae; test: Antibacterial activity against ESBL-positive Klebsiella pneumoniae J 14368/08 after 24 hrs by microdilution broth method; type: functional; details: J 14368/08, 24 h; in short: as §3
[21] = test system: Mycobacterium tuberculosis; test: Antimycobacterial activity against Mycobacterium tuberculosis H37Rv 331/88 after 21 days; type: functional; details: H37Rv 331/88, 504 h
[22] = test system: Nakaseomyces glabratus; test: Antifungal activity against Candida glabrata 20/I after 24 hrs by microdilution broth method; type: functional; in short: as §1
[23] = test system: Trichophyton mentagrophytes; test: Antifungal activity against Trichophyton mentagrophytes 445 after 24 hrs by microdilution broth method; type: functional; details: Trichophyton mentagrophytes, 445, 24 h
[24] = test system: Aspergillus fumigatus; test: Antifungal activity against Aspergillus fumigatus 231 after 48 hrs by microdilution broth method; type: functional; details: Aspergillus fumigatus, 231, 48 h; in short: as §1
[25] = test system: Staphylococcus aureus; test: Antibacterial activity against Staphylococcus aureus CCM 4516/08 after 48 hrs by microdilution broth method; type: functional; details: CCM 4516/08, 48 h
[26] = test system: Mycobacterium kansasii; test: Antimycobacterial activity against Mycobacterium kansasii 235/80 after 7 days; type: functional; details: 235/80, 168 h; in short: as §2
[27] = Selectivity index, ratio of CI50 for human HepG2 cells to MIC100 for Mycobacterium tuberculosis H37Rv 331/88
[28] = test system: Pichia kudriavzevii; test: Antifungal activity against Candida krusei E28 after 48 hrs by microdilution broth method; type: functional; details: E28, 48 h; in short: as §1
[29] = test system: Mycobacterium kansasii; test: Antimycobacterial activity against Mycobacterium kansasii 6509/96 after 21 days; type: functional; details: 6509/96, 504 h; in short: as §2
[30] = test system: Candida albicans; test: Antifungal activity against Candida albicans ATCC 44859 after 48 hrs by microdilution broth method; type: functional; details: ATCC 44859, 48 h; in short: as §1
[31] = test system: Klebsiella pneumoniae; test: Antibacterial activity against Klebsiella pneumoniae D 11750/08 after 48 hrs by microdilution broth method; type: functional; details: D 11750/08, 48 h; in short: as §3
[32] = test system: Trichophyton mentagrophytes; test: Antifungal activity against Trichophyton mentagrophytes 445 after 48 hrs by microdilution broth method; type: functional; details: Trichophyton mentagrophytes, 445, 48 h
[33] = test system: Staphylococcus epidermidis; test: Antibacterial activity against Staphylococcus epidermidis H 6966/08 after 48 hrs by microdilution broth method; type: functional; details: H 6966/08, 48 h; in short: as §3
[34] = test system: Pichia kudriavzevii; test: Antifungal activity against Candida krusei E28 after 24 hrs by microdilution broth method; type: functional; details: E28, 24 h; in short: as §1
[35] = test system: Staphylococcus aureus; test: Antibacterial activity against methicillin-resistant Staphylococcus aureus H 5996/08 after 48 hrs by microdilution broth method; type: functional; details: H 5996/08, 48 h
[36] = test system: HepG2; test: Cytotoxicity against human HepG2 cells after 24 hrs […]; type: cell-based; details: HepG2, 24 h
[37] = test system: Mycobacterium tuberculosis; test: Antimycobacterial activity against Mycobacterium tuberculosis H37Rv 331/88 after 14 days; type: functional; details: H37Rv 331/88, 336 h
[38] = test system: Escherichia coli; test: Antibacterial activity against Escherichia coli CCM4517 after 24 hrs by microdilution broth method; type: functional; details: CCM4517, 24 h; in short: as §3
[39] = test system: Mycobacterium kansasii; test: Antimycobacterial activity against Mycobacterium kansasii 6509/96 after 7 days; type: functional; details: 6509/96, 168 h; in short: as §2
[40] = test system: Staphylococcus epidermidis; test: Antibacterial activity against Staphylococcus epidermidis H 6966/08 after 24 hrs by microdilution broth method; type: functional; details: H 6966/08, 24 h; in short: as §3
[41] = test system: Mycobacterium kansasii; test: Antimycobacterial activity against Mycobacterium kansasii 6509/96 after 14 days; type: functional; details: 6509/96, 336 h; in short: as §2
[42] = test system: Mycobacterium avium; test: Antimycobacterial activity against Mycobacterium avium 330/80 after 21 days; type: functional; details: 330/80, 504 h
[43] = test system: Candida tropicalis; test: Antifungal activity against Candida tropicalis 156 after 48 hrs by microdilution broth method; type: functional; details: Candida tropicalis, 156, 48 h; in short: as §1
[44] = test system: Enterococcus sp.; test: Antibacterial activity against Enterococcus sp. J 14365/08 after 24 hrs by microdilution broth method; type: functional; details: J 14365/08, 24 h; in short: as §3

SMILES: O=C(Nc1ccc(Cl)c(Cl)c1)c1cc([N+](=O)[O-])ccc1O
- MIC [1]: > 500 µM
- MIC [2]: > 500 µM
- MIC [3]: 32 µM (≈ 10.5 µg/mL)
- MIC [4]: 125 µM (≈ 40.9 µg/mL)
- MIC [5]: > 500 µM
- MIC [6]: > 500 µM
- MIC [7]: > 500 µM
- MIC [8]: 31.2 µM (≈ 10.2 µg/mL)
- MIC [9]: > 500 µM
- MIC [10]: > 500 µM
- MIC [11]: > 500 µM
- MIC [12]: 31.2 µM (≈ 10.2 µg/mL)
- MIC [13]: > 500 µM
- MIC [14]: 125 µM (≈ 40.9 µg/mL)
- MIC [15]: > 500 µM
- MIC [16]: > 500 µM
- MIC [17]: > 500 µM
- MIC [18]: > 500 µM
- MIC [19]: 32 µM (≈ 10.5 µg/mL)
- MIC [20]: > 500 µM
- MIC [21]: 16 µM (≈ 5.23 µg/mL)
- MIC [22]: > 500 µM
- MIC [23]: 250 µM (≈ 81.8 µg/mL)
- MIC [24]: > 500 µM
- MIC [25]: 31.2 µM (≈ 10.2 µg/mL)
- MIC [26]: 16 µM (≈ 5.23 µg/mL)
- Selectivity Index [27]: 0.556
- MIC [28]: > 500 µM
- MIC [29]: 32 µM (≈ 10.5 µg/mL)
- MIC [30]: > 500 µM
- MIC [31]: > 500 µM
- MIC [32]: 250 µM (≈ 81.8 µg/mL)
- MIC [33]: 62.5 µM (≈ 20.4 µg/mL)
- MIC [34]: > 500 µM
- MIC [35]: 31.2 µM (≈ 10.2 µg/mL)
- pIC50 [36]: 5.05
- MIC [37]: 8 µM (≈ 2.62 µg/mL)
- MIC [38]: > 500 µM
- MIC [39]: 32 µM (≈ 10.5 µg/mL)
- MIC [40]: 62.5 µM (≈ 20.4 µg/mL)
- MIC [41]: 32 µM (≈ 10.5 µg/mL)
- MIC [42]: 125 µM (≈ 40.9 µg/mL)
- MIC [43]: > 500 µM
- MIC [44]: 125 µM (≈ 40.9 µg/mL)

SMILES: O=C(Nc1cccc(C(F)(F)F)c1)c1cc([N+](=O)[O-])ccc1O
- MIC [1]: > 500 µM
- MIC [2]: > 500 µM
- MIC [3]: 62.5 µM (≈ 20.4 µg/mL)
- MIC [4]: 125 µM (≈ 40.8 µg/mL)
- MIC [5]: > 500 µM
- MIC [6]: 500 µM (≈ 163 µg/mL)
- MIC [7]: > 500 µM
- MIC [8]: 31.2 µM (≈ 10.2 µg/mL)
- MIC [9]: > 500 µM
- MIC [10]: 500 µM (≈ 163 µg/mL)
- MIC [11]: > 500 µM
- MIC [12]: 31.2 µM (≈ 10.2 µg/mL)
- MIC [13]: 500 µM (≈ 163 µg/mL)
- MIC [14]: > 500 µM
- MIC [15]: > 500 µM
- MIC [16]: 500 µM (≈ 163 µg/mL)
- MIC [17]: > 500 µM
- MIC [18]: 500 µM (≈ 163 µg/mL)
- MIC [19]: 32 µM (≈ 10.4 µg/mL)
- MIC [20]: > 500 µM
- MIC [21]: 16 µM (≈ 5.22 µg/mL)
- MIC [22]: > 500 µM
- MIC [23]: 500 µM (≈ 163 µg/mL)
- MIC [24]: 500 µM (≈ 163 µg/mL)
- MIC [25]: 31.2 µM (≈ 10.2 µg/mL)
- MIC [26]: 16 µM (≈ 5.22 µg/mL)
- Selectivity Index [27]: 0.463
- MIC [28]: > 500 µM
- MIC [29]: 62.5 µM (≈ 20.4 µg/mL)
- MIC [30]: > 500 µM
- MIC [31]: > 500 µM
- MIC [32]: 500 µM (≈ 163 µg/mL)
- MIC [33]: 31.2 µM (≈ 10.2 µg/mL)
- MIC [34]: > 500 µM
- MIC [35]: 31.2 µM (≈ 10.2 µg/mL)
- pIC50 [36]: 5.13
- MIC [37]: 8 µM (≈ 2.61 µg/mL)
- MIC [38]: > 500 µM
- MIC [39]: 32 µM (≈ 10.4 µg/mL)
- MIC [40]: 31.2 µM (≈ 10.2 µg/mL)
- MIC [41]: 62.5 µM (≈ 20.4 µg/mL)
- MIC [42]: 125 µM (≈ 40.8 µg/mL)
- MIC [43]: > 500 µM
- MIC [44]: > 500 µM
